Results: ChEMBL document CHEMBL1152609, “Synthesis and pharmacological exploitation of clioquinol-derived copper-binding apoptosis inducers triggering reactive oxygen species generation and MAPK pathway activation” (2009)
Activity calls are given as the source filed them. No cut-off for these calls is given here.

Tests used:
HeLa [1] = test: Growth inhibition of human HeLa cells after 48 hrs by MTT assay in presence of 10% FBS supplemented DMEM medium; type: functional
Summary of the method: (§1)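 Cells seeded at 5 × 10³/well and allowed 24 h to attach, then exposed to compound (DMSO stock) or vehicle for 48 h in 10% FBS DMEM at 37 °C, 5% CO₂. MTT (2 mg/mL in PBS) added for a further 2 h; formazan dissolved in DMSO and read at 570 nm. Inhibition = (1 − At/Ac) × 100. GI₅₀ interpolated from dose-response curves; mean ± SEM of 4–6 experiments; top concentration 40 μM.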

BT-483 = test: Growth inhibition of human BT-483 cells at 40 uM after 48 hrs by MTT assay in presence of 10% FBS supplemented DMEM medium; type: functional, cell-based; summary of the method: as §1
SKHep = test: Growth inhibition of human SKHep cells at 40 uM after 48 hrs by MTT assay in presence of 10% FBS supplemented DMEM medium; type: functional, cell-based; summary of the method: as §1
CE81T = test: Growth inhibition of human CE81T cells at 40 uM after 48 hrs by MTT assay in presence of 10% FBS supplemented DMEM medium; type: functional, cell-based; summary of the method: as §1
HeLa [2] = test: Growth inhibition of human HeLa cells after 48 hrs by MTT assay in presence of 1 uM CuCl2; type: functional; summary of the method: as §1
HeLa [3] = test: Growth inhibition of human HeLa cells after 48 hrs by MTT assay in presence of 10 uM CuCl2; type: functional; summary of the method: as §1
HeLa [4] = test: Growth inhibition of human HeLa cells after 48 hrs by MTT assay in presence of 50 uM CuCl2; type: functional; summary of the method: as §1
HeLa [5] = test: Growth inhibition of human HeLa cells after 48 hrs by MTT assay in presence of 50 uM ZnCl2; type: functional; summary of the method: as §1
HeLa [6] = test: Growth inhibition of human HeLa cells after 48 hrs by MTT assay in presence of 100 uM ZnCl2; type: functional; summary of the method: as §1
[7] = Growth inhibition of human BT-483 cells after 48 hrs by MTT assay in presence of 10% FBS supplemented DMEM medium; type: functional; details: BT-483, 48 h; summary of the method: as §1
[8] = Growth inhibition of human SKHep cells after 48 hrs by MTT assay in presence of 10% FBS supplemented DMEM medium; type: functional; summary of the method: as §1
[9] = Growth inhibition of human CE81T cells after 48 hrs by MTT assay in presence of 10% FBS supplemented DMEM medium; type: functional; summary of the method: as §1
HeLa [10] = test: Stimulation of reactive oxygen species in human HeLa cells at 10 uM in presence of 10 uM CuCl2 after 1 hr by dihydroethidium dye based fluorescence assay; type: functional, cell-based
Summary of the method: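 HeLa cells grown in DMEM with 10% FBS, 2 mM glutamine, penicillin/streptomycin at 37 °C, 5% CO2. Compound given with CuCl2, with or without tempol 1 mM; 0.5% DMSO control, untreated blank. Dihydroethidium 5 µmol/L loaded 30 min, PBS wash, epifluorescence microscopy; four separate cultures, two to six coverslips each.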

Row | GI50 (HeLa [1]) [µM] | GI50 (BT-483) | GI50 (SKHep) | GI50 (HeLa [2]) [µM] | GI50 (HeLa [3]) [µM] | GI50 (HeLa [4]) [µM] | GI50 (HeLa [5]) [µM] | GI50 (HeLa [6]) [µM] | Compound | GI50 (CE81T) | GI50 [7] [µM] | GI50 [8] [µM] | GI50 [9] [µM] | Activity (HeLa [10])
1 | 38.6 | inactive | inactive | 40.1 | 28.4 | 22.6 | 29.7 | 20.1 | O=S(=O)(c1ccccc1)N1CCN(Cc2ccc3ccccc3c2O)CC1 | inactive |  |  |  | 
2 | 18.6 |  |  | 6.1 | 5.3 | 4.4 | 5.6 | 2.1 | CCN(CC)CCCC(C)Nc1ccnc2cc(Cl)ccc12 (stereo not drawn) [CHLOROQUINE] |  | 10.2 | 9.5 | 23.4 | Active
3 | 25.5 | inactive | inactive | 30.7 | 22.8 | 48.8 | 34 | 44.5 | Oc1c(CN2CCCCC2)ccc2ccccc12 | inactive |  |  |  | 
